Source: article PMC11656131 (Angewandte Chemie (International Ed. in English), 2024)
“Also recorded” adds a separate entry of the source.

Target: T1, CERT (Homo sapiens, UniProt Q9Y5P4)
T1 sequence (Q9Y5P4 1-598 isoform Q9Y5P4-2): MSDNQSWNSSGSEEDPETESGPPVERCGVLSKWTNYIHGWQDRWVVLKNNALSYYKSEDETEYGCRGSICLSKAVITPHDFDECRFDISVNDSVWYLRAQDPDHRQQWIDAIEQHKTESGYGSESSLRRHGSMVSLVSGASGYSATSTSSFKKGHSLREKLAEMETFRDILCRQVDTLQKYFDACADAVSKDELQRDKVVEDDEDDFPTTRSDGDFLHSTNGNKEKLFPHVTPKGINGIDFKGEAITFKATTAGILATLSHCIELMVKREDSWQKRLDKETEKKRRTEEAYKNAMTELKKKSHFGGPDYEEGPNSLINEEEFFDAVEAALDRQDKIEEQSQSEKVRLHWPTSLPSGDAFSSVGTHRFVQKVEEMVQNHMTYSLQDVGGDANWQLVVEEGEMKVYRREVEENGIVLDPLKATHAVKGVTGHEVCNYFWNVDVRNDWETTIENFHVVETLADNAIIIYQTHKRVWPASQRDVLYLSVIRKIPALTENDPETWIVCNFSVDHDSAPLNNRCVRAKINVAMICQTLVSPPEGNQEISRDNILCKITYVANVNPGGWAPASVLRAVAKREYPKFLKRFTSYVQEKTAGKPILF
Assay: NanoBRET live-cell CERT assay
Format: cell-based
Settings: cells pre-treated with SACLAC
In short: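 HeLa cells (or CERT-deficient HeLa) were transfected with NLuc fused N-terminally to full-length CERT, split into 96-well plates next day and incubated overnight. Nano-Glo Vivazine live-cell substrate was added, then NR-Cer acceptor (0.2 µM, or titrated) with test compound. mBRET was read relative to untreated (100% BRET). Library screen at 0.2 µM in single determination; dose-response in triplicate, Hill fit.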

CCCCCCCCCCCCCCC[C@@H](O)[C@H](CO)NC(=O)CCl [SACLAC]
mBRET after pre-treatment with acid ceramidase inhibitor: no effect on BRET efficiency; also recorded: only slightly elevated mBRET values
